From ChEMBL document CHEMBL1158585, “Oploxynes A and B, polyacetylenes from the stems of Oplopanax elatus” (J Nat Prod, 2010)
pIC50: −log10 of the molar value. Activity calls are given as the source filed them. No cut-off for these calls is given here.

What was measured:
RAW264.7 [1] = test: Antiinflammatory activity in lipopolysaccharide-induced mouse RAW264.7 cells assessed as inhibition of nitric oxide production after 20 to 24 hrs by Griess method; format: functional, cell-based
Method in brief: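 RAW264.7 cells seeded at 1 × 10⁵ cells/well and left 6 h to attach, then given phenol red-free medium with 1 µg/mL E. coli LPS (strain 055:B5), with or without compound, for 20-24 h. Compounds were serially diluted. Supernatant nitrite read by Griess reagent, absorbance at 540 nm, against a NaNO₂ standard curve. Control got 0.5% (v/v) DMSO. Triplicate wells.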

RAW264.7 [2] = test: Antiinflammatory activity in lipopolysaccharide-induced mouse RAW264.7 cells assessed as inhibition of prostaglandin E2 production after 20 to 24 hrs; format: functional, cell-based
Method in brief: (§1)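 PGE₂ made from endogenous arachidonic acid was measured with a commercial PGE₂ parameter assay kit, following the manufacturer's protocol.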

RAW264.7 [3] = test: Cytotoxicity in mouse RAW264.7 cells; format: cell-based
RAW264.7 [4] = test: Antiinflammatory activity in lipopolysaccharide-induced mouse RAW264.7 cells assessed as inhibition of nitric oxide production at 8 uM after 24 hrs by Griess method; format: functional, cell-based
Method in brief: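 RAW264.7 cells seeded at 1 × 10⁵ cells/well and left 6 h to attach, then exposed to compound at 8 µM for 24 h in phenol red-free medium with 1 µg/mL E. coli LPS (strain 055:B5). Supernatant nitrite read by Griess reagent at 540 nm against a NaNO₂ standard curve. Control got 0.5% (v/v) DMSO. Triplicate wells.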

RAW264.7 [5] = test: Antiinflammatory activity in lipopolysaccharide-induced mouse RAW264.7 cells assessed as inhibition of prostaglandin E2 production at 8 uM after 24 hrs; format: functional, cell-based; method in brief: as §1

Compound | pIC50 (RAW264.7 [1]) | pIC50 (RAW264.7 [2]) | pIC50 (RAW264.7 [3]) | inhibition (RAW264.7 [4]) | inhibition (RAW264.7 [5])
C=CC(O)C#CC#C[C@@H](O)/C=C\CCCCCCC (mixture of isomers) | 5.89 | 5.81 | 5.42 |  | 
CCCCCCC/C=C\[C@H](O)C#CC#C[C@@H](O)CC [OPLOPANDIOL] | 5.57 | 5.52 | < 4.40 | Active | Active
CCCCCCC[C@@H]1O[C@@H]1[C@H](O)C#CC#C[C@@H](O)CC [OPLOXYNE A] | 5.70 | 5.51 | < 4.40 | Active | Active
CCCCCCC[C@@H](OC)[C@H](O)[C@H](O)C#CC#C[C@@H](O)CC [OPLOXYNE B] | < 4.40 | < 4.40 | < 4.40 |  | 
